# Measurements: PubChem BioAssay
# Calls of active or inactive are those of the source.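 Rule for the calls, unless noted: active = viability loss from added drug above about 55%, and viability with drug at most 40%, in both replicates (limit read from the data, passing the limit was not always enough); inconclusive = both conditions met in only one replicate; inactive = neither replicate meets both conditions.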
# How the values were obtained:
# [1] = Her2 expression decrease, cell viability multiplex – SKBR3 breast tumor cells, AlphaScreen, ATP viability, primary screen (AID 461;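 active = Her2 level under about 52% in both replicate screens, with viability over 70% of control, limit read from the data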;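 for Her2 level: lower value means less Her2 protein in the cells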;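 for viability: percent of carrier control wells set as 100% viability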); conditions: SKBR3 Her2 protein level, 18-24 h, measured here: SKBR3 viability, ATP luminescence, at 10 µM
# [2] = target: Receptor tyrosine-protein kinase erbB-2 (Homo sapiens) (UniProt P04626); assay: as above; conditions: 18-24 h, at 10 µM, stronger effect = lower value
# [3] = reduced viability of SK-BR-3 breast cancer cells – cell-based, 24 h, human, pilot screen (AID 572;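 active = viability at or below 10% of carrier control in both of two separate runs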;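 note: compound exposure lasted between 18 and 24 h rather than exactly 24 h; 100% = carrier-treated control wells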); conditions: SK-BR-3 viability, CellTiter-Glo luminescence, at 10 µM, stronger effect = lower value
# [4] = HUVEC growth inhibition – cell-based, human, primary screen (AID 575;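 active = viability at or below 30% in both replicate assays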;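 note: 100% = median of untreated cell wells with 0.1% DMSO on each plate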); conditions: HUVEC proliferation, CellTiter-Glo luminescence, 72 h; at 10 µM; stronger effect = lower value
# Method in brief: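 System – primary HUVEC, no more than 12 passages · Medium – Low-serum (2% FBS) EBM, supplemented · Times – 72 h exposure, 37 °C, 5% CO2, 30 min RT equilibration · Measured by – luminescent ATP assay · Read-out – % viability relative to median vehicle-well signal on each plate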
# [5] = H69AR cell proliferation blockers – human, duplicate replicates, primary screen (AID 580;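 active = viability at or under a set limit in both replicates, limit being median viability minus 3 SD, cut at about 48% in these data, passing the limit was not always enough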;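 note: 100% = mean luminescence of untreated wells and 0% = no signal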); conditions: H69AR lung tumor cells viability, ATP luminescence, 72 h; at 10 µM; stronger effect = lower value
# [6] = MRP1 drug-resistance reversers in H69AR cells – cell-based, doxorubicin co-treatment, pilot screen (AID 601); conditions: CellTiter-Glo, 72 h, at 10 µM; for differential viability (reversal): stronger effect = higher value
# [7] = yeast transport mutant growth inhibition pilot in 384-well plates, post-Golgi transport modulator project (AID 636; in the data active = inhibition above about 31%); conditions: absorbance 615 nm, about 18 h, stronger effect = higher value
# [8] = growth suppression of yeast trafficking mutant, preliminary HTS, modulators of trafficking downstream of Golgi apparatus project, 1536-format plate, OD 615 nm (AID 637; in the data active = inhibition above about 30%); conditions: yeast transport mutant growth, absorbance 615 nm, 18 h; stronger effect = higher value
# [9] = H69AR cells + 2 uM doxorubicin, measured here: viability with 2 uM doxorubicin, stronger effect = lower value
# [10] = H69AR cells, compound alone cytotoxicity
# Chain of Receptor tyrosine-protein kinase erbB-2 (Homo sapiens) (P04626 whole entry, looked up): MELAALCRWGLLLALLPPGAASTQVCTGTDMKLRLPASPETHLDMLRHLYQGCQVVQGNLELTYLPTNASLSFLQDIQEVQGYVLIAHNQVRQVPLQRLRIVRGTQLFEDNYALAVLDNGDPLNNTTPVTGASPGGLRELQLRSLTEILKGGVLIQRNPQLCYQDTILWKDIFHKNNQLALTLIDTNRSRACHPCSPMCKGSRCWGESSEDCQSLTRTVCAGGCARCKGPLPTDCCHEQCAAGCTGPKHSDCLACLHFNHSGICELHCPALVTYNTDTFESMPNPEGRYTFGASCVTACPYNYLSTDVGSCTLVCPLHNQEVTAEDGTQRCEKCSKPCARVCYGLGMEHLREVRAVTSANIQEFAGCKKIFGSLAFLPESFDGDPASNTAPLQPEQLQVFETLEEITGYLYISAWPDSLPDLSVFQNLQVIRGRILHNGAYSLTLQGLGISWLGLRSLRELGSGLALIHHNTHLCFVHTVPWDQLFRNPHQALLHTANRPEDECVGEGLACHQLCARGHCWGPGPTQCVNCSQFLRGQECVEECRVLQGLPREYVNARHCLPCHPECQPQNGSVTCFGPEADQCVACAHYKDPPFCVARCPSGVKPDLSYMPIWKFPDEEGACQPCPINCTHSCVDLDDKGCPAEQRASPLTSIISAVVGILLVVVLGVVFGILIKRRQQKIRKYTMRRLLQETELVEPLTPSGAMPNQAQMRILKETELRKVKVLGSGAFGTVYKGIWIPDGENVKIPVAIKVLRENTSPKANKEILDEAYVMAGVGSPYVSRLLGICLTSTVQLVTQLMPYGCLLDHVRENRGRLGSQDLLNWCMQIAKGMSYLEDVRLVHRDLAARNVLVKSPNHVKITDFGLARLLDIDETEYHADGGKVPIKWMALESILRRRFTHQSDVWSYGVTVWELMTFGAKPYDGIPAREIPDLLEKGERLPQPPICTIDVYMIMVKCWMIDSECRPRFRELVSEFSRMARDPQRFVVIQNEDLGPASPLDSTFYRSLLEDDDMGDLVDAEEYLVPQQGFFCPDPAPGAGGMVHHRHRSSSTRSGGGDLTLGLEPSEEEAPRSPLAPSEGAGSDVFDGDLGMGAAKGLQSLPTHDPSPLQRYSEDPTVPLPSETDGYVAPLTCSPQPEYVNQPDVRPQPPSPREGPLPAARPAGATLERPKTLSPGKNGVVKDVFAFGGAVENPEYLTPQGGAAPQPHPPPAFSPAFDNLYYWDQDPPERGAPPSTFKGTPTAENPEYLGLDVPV
Compound,viability [1] [%],Her2 level [2],viability [3],viability [4],viability [5],differential viability (reversal) ([6]; H69AR cells + 2 uM doxorubicin),"viability [6, 9] [%]","viability [6, 10] [%]",inhibition [7],inhibition [8]
CCOC(=O)C(NCc1ccccc1OC)(NC(C)=O)C(F)(F)F (stereo not given),116,91% (inactive),116% (inactive),98.8% (inactive),91.8% (inactive),1.75% (inactive),90.1,91.8,-2.6% (inactive),-0.63% (inactive)
CCCc1c(O)nc(SCC(=O)NCCc2ccc(OC)c(OC)c2)[nH]c1=O,95,93.5% (inactive),95% (inactive),84.6% (inactive),104% (inactive),-0.29% (inactive),104,104,-4.53% (inactive),-2.26% (inactive)
Cc1ccc(NC(=O)c2ccccc2O)cc1,93.5,87.5% (inactive),93.5% (inactive),86.9% (inactive),89.2% (inactive),-0.22% (inactive),89.4,89.2,-1.49% (inactive),-2.7% (inactive)
CCCC(NC(=O)c1ccccc1)c1nc2ccccc2n1Cc1ccc(C(=O)OC)o1 (stereo not given),98,105% (inactive),98% (inactive),85.4% (inactive),95% (inactive),4.1% (inactive),90.9,95,-2.76% (inactive),-9.17% (inactive)
COc1cc(C2CC(=O)NC3=C2C(=O)CC(C)(C)C3)ccc1O (stereo not given),89.5,93.5% (inactive),89.5% (inactive),82.7% (inactive),109% (inactive),19.9% (inactive),89.5,109,-3.82% (inactive),-4.17% (inactive)
O=S(=O)(NCCc1ccccc1F)c1cccc(S(=O)(=O)N2CCOCC2)c1,87,94.5% (inactive),87% (inactive),96.8% (inactive),97.5% (inactive),9.29% (inactive),88.2,97.5,-3.42% (inactive),3.77% (inactive)
Cc1cc(NC(=O)c2cc3ccccc3o2)cc(C)c1OCC(=O)N1CCOCC1,92.5,102% (inactive),92.5% (inactive),90.6% (inactive),90.3% (inactive),0.745% (inactive),89.5,90.3,-6.89% (inactive),-1.8% (inactive)
O=C(COc1ccccc1Cl)NCc1ccco1,89.5,78.5% (inactive),89.5% (inactive),103% (inactive),107% (inactive),15.4% (inactive),91.6,107,-0.81% (inactive),-3.93% (inactive)
CC1=C(c2ccc(Cl)cc2)[N+](=O)C(C)(C)N1[O-],99.5,95.5% (inactive),99.5% (inactive),110% (inactive),89.6% (inactive),-4.19% (inactive),93.8,89.6,-4.52% (inactive),-10.2% (inactive)
CC1(C)CC(=O)C=C(Nc2ccc(F)cc2)C1,102,95% (inactive),102% (inactive),90.5% (inactive),96.5% (inactive),6.35% (inactive),90.1,96.5,-0.39% (inactive),-3.64% (inactive)
COCCNC(=O)C(c1cccc(OC)c1)N(Cc1cccs1)C(=O)Cn1nnc2ccccc21 (stereo not given),110,82% (inactive),110% (inactive),105% (inactive),99.2% (inactive),4.64% (inactive),94.5,99.2,-3.6% (inactive),1.48% (inactive)
C/C=C/c1ccc(OCCn2cncn2)c(OC)c1,98.5,126% (inactive),98.5% (inactive),95.6% (inactive),89.8% (inactive),1.09% (inactive),88.7,89.8,0.14% (inactive),0.66% (inactive)
Cc1ccc2c(Cl)cc(Cl)c(OCc3c(C)noc3C)c2n1,102,99.5% (inactive),102% (inactive),84.7% (inactive),84.9% (inactive),-0.21% (inactive),85.1,84.9,6.08% (inactive),13.3% (inactive)
Cc1ccc(-c2nnc(N(C)C(=O)c3ccccn3)s2)cn1,133,94.5% (inactive),133% (inactive),90.9% (inactive),103% (inactive),20.9% (inactive),82.3,103,-6.85% (inactive),-4.6% (inactive)
COc1ccc(-c2[nH]nc3c2C(c2ccccc2OC(=O)N2CCOCC2)C(C#N)=C(N)O3)cc1 (stereo not given),120,85.5% (inactive),120% (inactive),96.2% (inactive),88.9% (inactive),1.89% (inactive),87,88.9,-1.58% (inactive),-1.45% (inactive)
COc1ccccc1NC(=O)c1cc2n(n1)C(C(F)(F)F)CC(c1ccc3c(c1)OCO3)N2 (stereo not given),85,95% (inactive),85% (inactive),47.7% (inactive),73.3% (inactive),-13.8% (inactive),87.1,73.3,-4.03% (inactive),-3.33% (inactive)
CCCc1cn(S(=O)(=O)c2ccc(OC)cc2OC)nc1N,98,84.5% (inactive),98% (inactive),92.8% (inactive),92.4% (inactive),3.72% (inactive),88.7,92.4,-7.2% (inactive),0% (inactive)
CC1CCN(S(=O)(=O)c2ccc(NC(=O)CSc3nnnn3C)cc2)CC1,94.5,103% (inactive),94.5% (inactive),76.3% (inactive),101% (inactive),22% (inactive),78.7,101,-5.92% (inactive),-3.49% (inactive)
Cc1cc(=O)oc2ccc(OCC(=O)N3CCC(C)CC3)cc12,87,90% (inactive),87% (inactive),92.3% (inactive),96.3% (inactive),5.65% (inactive),90.7,96.3,-1.05% (inactive),1.15% (inactive)
OC(COc1ccccc1)CN1C2=NCCCN2c2ccccc21 (stereo not given),80.5,79.5% (inactive),80.5% (inactive),97.4% (inactive),92.6% (inactive),7.67% (inactive),85,92.6,-4.93% (inactive),3.11% (inactive)
Cc1nc(SCc2ccc(Br)cc2)[nH]c(=O)c1C,83.5,85.5% (inactive),83.5% (inactive),60.7% (inactive),92.1% (inactive),9.71% (inactive),82.4,92.1,-5.14% (inactive),0.82% (inactive)
CCCCn1c(=O)[nH]c(=O)c2c1nc(-c1ccncc1)n2CCOC,108,116% (inactive),108% (inactive),90.5% (inactive),94.2% (inactive),1.93% (inactive),92.2,94.2,1.43% (inactive),-6.5% (inactive)
CCCN(CCC)C(=O)CSc1nc2ccccc2c(=O)n1C1CCCC1,136,60.5% (inactive),136% (inactive),87.2% (inactive),66.7% (inactive),10.4% (inactive),56.3,66.7,-3.68% (inactive),-2.54% (inactive)
CCOc1ccc2nc(SCC(=O)N3CCCCCC3)c(C#N)cc2c1,95,82.5% (inactive),95% (inactive),87.5% (inactive),86.2% (inactive),-3.21% (inactive),89.4,86.2,-5.87% (inactive),3.28% (inactive)
CCOC(=O)c1[nH]c(=O)c2ccccc2c1O,106,94.5% (inactive),106% (inactive),95.8% (inactive),90.8% (inactive),-0.03% (inactive),90.8,90.8,-10% (inactive),-8.41% (inactive)
CC(C)CCNC(=O)C1CCN(C(=O)N(C)C)CC1,104,125% (inactive),104% (inactive),108% (inactive),98.8% (inactive),5% (inactive),93.8,98.8,-1.41% (inactive),-1.33% (inactive)
COc1cc(SC)ccc1C(=O)Nc1ccon1,98.5,104% (inactive),98.5% (inactive),93% (inactive),101% (inactive),6.34% (inactive),94.5,101,0.27% (inactive),18.6% (inactive)
Cc1nc2sc(C(c3ccccc3)N3CCN(c4ccccc4F)CC3)c(O)n2n1 (stereo not given),91.5,93.5% (inactive),91.5% (inactive),97.6% (inactive),100% (inactive),2.07% (inactive),98.1,100,0% (inactive),-7.7% (inactive)
COc1ccc(-c2nc(C#N)c(N3CCOCC3)o2)cc1OC,111,92% (inactive),111% (inactive),89.8% (inactive),84.5% (inactive),-0.495% (inactive),85,84.5,-1.3% (inactive),9% (inactive)
